Mdm2 ligase inh: blocks human Mdm2 ubiquitin ligase activity. cell-based MDM2 ubiquitination luciferase reporter, 2 h; 0 = plate control, 100 = twice control, blank-subtracted. Q00987. 0.11% of 210,000 active. signal enhancement, % at 5 µM;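 active means signal enhancement of 30% or more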;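 further: luminescence tracks abundance of the self-degrading MDM2-luciferase fusion protein; higher signal means inhibition of MDM2 E3 ligase activity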
Target sequence (Q00987 whole entry, looked up, the tested form may be a part): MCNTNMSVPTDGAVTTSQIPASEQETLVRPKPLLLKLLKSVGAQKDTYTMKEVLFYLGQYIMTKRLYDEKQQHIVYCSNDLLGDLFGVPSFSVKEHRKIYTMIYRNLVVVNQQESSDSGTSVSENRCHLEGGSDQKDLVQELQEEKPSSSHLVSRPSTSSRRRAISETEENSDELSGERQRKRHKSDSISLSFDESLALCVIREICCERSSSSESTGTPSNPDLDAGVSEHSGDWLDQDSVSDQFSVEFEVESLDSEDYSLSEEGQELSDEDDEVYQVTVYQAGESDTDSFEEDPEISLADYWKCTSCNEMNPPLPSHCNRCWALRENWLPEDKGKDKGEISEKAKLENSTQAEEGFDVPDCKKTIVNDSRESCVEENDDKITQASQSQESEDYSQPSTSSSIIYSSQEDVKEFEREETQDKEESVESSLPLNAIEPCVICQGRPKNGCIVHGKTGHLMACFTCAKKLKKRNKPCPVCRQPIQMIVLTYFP
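Test system: stable mammalian line carrying autodegrading MDM2–luciferase fusion reporter; quantity: 2000 cells in each well; times: 4 h cell settling then 2 h compound exposure, 37 °C; detection: luminescence with SteadyLite reagent, 15 min at room temperature; evaluation: percent signal gain over controls, blank-subtracted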
TNF death inh: TNF-alpha cell death inhibition in Jurkat FADD-/- cells | Jurkat FADD-/- TNF necroptosis rescue, ATP luminescence, 24 h; 0 = TNF only, 100 = no-TNF cells | activation (protection from cell death), % at 10 µM | 0.068% of 220,000 active | AID 463075;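 active means activation, meaning protection from cell death, of at least 50% relative to plate controls; inactive means activation below 50%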;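 further: necroptosis triggered by 40 ng/mL TNF-alpha added together with compound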
Pf gametocyte: kills late stage P. falciparum gametocytes; AID 743093; inhibition, % at 10.9 µM; 0.065% of 150,000 active; P. falciparum stage V gametocytes, ATP luminescence, 24 h;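 active means inhibition above the mean plus 3 SD of compounds within the control limits, set per campaign, cut at about 38% in these data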
Rad51 HR inh: blocks human Rad51 in homologous recombination | Q06609 | hRad51 DNA strand exchange, fluorescence dequenching | inhibition, % at 10 µM | 0.085% of 200,000 active | AID 1385;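 active means inhibition above 40% at the single screening dose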
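Test system: preformed human Rad51 ssDNA filaments. Compound dosing: single dose, 10 µM final compound. Incubation: filaments 15 min 37 °C, then compound 30 min. Technique: FRET fluorescence dequenching, excitation 485 nm, emission 520 nm. Read-out basis: percent inhibition from fluorescence, normalised to plate control and blank means. Benchmarks: plate controls and plate blanks.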
zVAD death inh: L929 zVAD cell death inhibition; L929 zVAD necroptosis rescue, ATP luminescence, 24 h; with zVAD 60 µM; viability rescue, % at 10 µM; 0.38% of 220,000 active;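 active means activation, scaled between plate controls, above about 75%, limit read from the data; inactive means activation under that limit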
Hits are given with their value; 0 = inactive; - = no result shown. Only some compounds are listed: those with a hit (about 0.58% of all), similar ones and a draw of the others.

SMILES | Mdm2 ligase inh | TNF death inh | Pf gametocyte | Rad51 HR inh | zVAD death inh
CCC(Oc1ccccc1)C(=O)NCc1ccc(S(N)(=O)=O)cc1 (stereo not given) | 0 | 0 | 60.8 | 0 | 0
CC1CCCCC1NC(=S)Nc1ccc(Cl)cc1Cl (stereo not given) | 0 | 0 | 0 | 41 | 0
O=C(NC1=NCCS1)c1cccc(N2C(=O)c3ccccc3C2=O)c1 | 0 | 0 | 0 | 40.6 | 0
COc1ccc(NC(C)c2ccccc2)cc1 (stereo not given) | 0 | 52 | - | 0 | 0
CCCC(=O)OCC(=O)Nc1ccc2[nH]c(=O)[nH]c2c1 | 0 | 0 | 0 | 0 | 0
O=[N+]([O-])c1ccc(Nc2ccc(Cl)cc2)nc1 | 0 | 81 | 0 | 0 | 0
CC(C)c1nnc(-c2ccc(Cl)cc2)c(N(C)C)n1 | 0 | 75 | - | 0 | 0
NNc1nc2sc3c(c2c(=O)n1Cc1ccccc1)CCC3 | 0 | 90 | 0 | 0 | 0
O=C(Cn1nnc(-c2ccccc2F)n1)NCc1ccco1 | 0 | 0 | 0 | 44.4 | 0
CCN1C(=O)CCN(C2CCCC2)c2nc(Nc3ccc(C(=O)NC4CCN(C)CC4)cc3OC)ncc21 | - | - | 0 | - | -
COc1ccc(CCN(C)C(=O)c2ccc(S(=O)(=O)NCc3ccco3)cc2)cc1OC | 0 | 0 | 0 | 0 | 0
O=c1[nH]c2cc3c(cc2cc1CN(Cc1nnnn1CC1CCCO1)C1CCCC1)OCO3 (stereo not given) | 30 | 0 | 0 | - | 0
COc1ccc2c(Cl)c(C(=O)N/N=C3\CCCC(=O)C3)sc2c1 | 0 | 0 | 0 | 0 | 0
Cc1ccc2c(c1)C1CN(C)CCC1N2C(=O)c1cccc(S(=O)(=O)N(C)C)c1 (stereo not given) | 0 | 0 | 0 | 0 | 0
Nc1c(Cl)ncnc1N/N=C/c1ccc2ccccc2n1 | 41 | 0 | 0 | - | 0
O=C(O)c1ccc2c(c1)N(Cc1ccccc1F)C(=O)c1ccccc1S2=O (stereo not given) | 71.0 | 0 | - | 0 | 0
CCOC(=O)/C(=N/O)C1=NC(C)(C)Cc2cc(C)c(C)cc21 | 0 | 0 | - | 0 | 0
CCn1cnc2cc(NS(=O)(=O)c3ccc(C)cc3)ccc21 | 0 | 0 | - | 0 | 0
Cc1cc(N)ccc1N1CCCC1 | 0 | 0 | - | 60.4 | 0
O=C1CCC[C@@H]2C[C@@]3(C[C@@H]4CCN1[C@H]24)Nc1cc(Cl)c(Cl)cc1NC3=NCc1ccccc1 | - | - | 0 | - | -
COc1ccc(C2=NOC3(CC(=O)N(c4ccc(F)cc4)C3=O)C2)cc1 (stereo not given) | 0 | 0 | 0 | 0 | 0
O=Cc1cc(N=Nc2cccc(C(=O)O)c2)ccc1O | 0 | 0 | - | 47 | 0
COc1ccc(OC)c(Nc2nc(NCCCN(C)C)nc(N)c2[N+](=O)[O-])c1 | 0 | 0 | 0 | 41 | 0
COCCn1c(-c2ccco2)csc1=Nc1cccnc1 | 0 | 0 | - | 0 | 0
Cc1ccc(CN2CCNC(=O)C2CC(=O)NCCCn2ncc3ccccc32)o1 (stereo not given) | 0 | 0 | 0 | 0 | 0
SMILES | Mdm2 ligase inh | TNF death inh | Pf gametocyte | Rad51 HR inh | zVAD death inh
CC1=NNC(=O)C1CC(=O)N/N=C/C=C/c1ccccc1 (stereo not given) | - | 0 | 0 | 0 | 0
CN(CC(=O)Nc1cccc([N+](=O)[O-])c1)S(=O)(=O)c1ccccc1 | 0 | 0 | 0 | 0 | 0
O=C(NC1CCCCC1)C(c1cccnc1)N(C(=O)c1ccc(Cl)nc1)C1CCCCC1 (stereo not given) | 46 | 0 | 0 | 0 | 0
Cc1[nH]c2ccccc2c1C(=O)C(=O)NCCOc1ccccc1 | 0 | 0 | 0 | 0 | 0
O=C(N/N=C/c1cc(Cl)cc([N+](=O)[O-])c1O)c1ccccc1NS(=O)(=O)c1cccs1 | 0 | 0 | 0 | 0 | 0
c1ccc(CNc2ncnc3scc(-c4cccs4)c23)nc1 | 0 | 0 | 0 | 0 | 0
CC(=O)N(c1cccc(C(F)(F)F)c1)c1nc(/C=C/C(=O)O)cs1 | - | 0 | 0 | 40 | 0
COc1ccc(NS(=O)(=O)c2ccc(NC(=O)C(CCSC)NC(N)=O)cc2)cc1 (stereo not given) | - | 0 | 0 | 41.7 | 0
Clc1ccc(C2=NNC(=NCc3ccccc3)SC2)cc1 | 0 | 56 | 0 | 0 | 0
CCn1nnc(NC(=O)c2cccc(-c3cc4ccccc4oc3=O)c2)n1 | 0 | 0 | - | 50.9 | 0
CC(C)N(C(C)C)S(=O)(=O)c1ccc(NN)nc1 | - | 0 | 0 | 43.2 | 0
COC(=O)c1c(-c2ccccc2)nn(-c2ccccc2)c1C(=O)OC | - | - | 0 | - | -
C[C@H](CO)N1C[C@H](C)[C@@H](CN(C)C(=O)Nc2ccc(F)cc2)Oc2ccc(NS(C)(=O)=O)cc2C1=O | - | - | 0 | - | -
COc1ccc2nc(NC(=O)Cc3ccc(OC)c(S(=O)(=O)N4CCOCC4)c3)sc2c1 | 0 | 0 | 0 | 0 | 92
COc1cc(C)ccc1OCCOCCOc1ccc([N+](=O)[O-])cc1 | 0 | 0 | 0 | 0 | 0
COc1ccc(-c2oc3ncnc(NCCN4CCOCC4)c3c2-c2ccc(OC)cc2)cc1 | 0 | 0 | - | 0 | 0
O=C(O)/C=C/c1cn(Cc2ccccc2)nc1-c1ccccc1 | 0 | 0 | 0 | 44.4 | 0
O=C(c1ccc2ccccc2n1)N1CCN(c2ccccc2)CC1 | 0 | 0 | 0 | 0 | 0
Cc1ccc(C2SCCN2C(=O)c2ccc([N+](=O)[O-])cc2)cc1 (stereo not given) | 0 | 51.1 | 0 | 0 | 0
Cc1cccc(C(=O)NC(=S)Nc2c(C)n(C)n(-c3ccccc3)c2=O)c1 | - | - | 0 | - | -
O=C(OC(C(=O)Nc1ccc([N+](=O)[O-])cc1Br)c1ccccc1)c1ccccc1 (stereo not given) | 0 | 75.6 | 0 | - | 0
Nc1nnc(CSc2ccc(Cl)cc2)s1 | 0 | 0 | - | 0 | 104.4
O=C(NCc1ccc(OC(F)(F)F)cc1)c1cccc2c1C(=O)c1ccc(N3CCCC3)cc1S2(=O)=O | - | - | 39 | - | -
COc1cccc(C(=O)C2CCCN(Cc3cn(CC(N)=O)c4ccccc34)C2)c1 (stereo not given) | 0 | 0 | 0 | 0 | 0
Cc1ccc([N+](=O)[O-])cc1S(=O)(=O)Nc1ccc(N2CCOCC2)cc1 | 0 | 0 | 0 | 0 | 0
SMILES | Mdm2 ligase inh | TNF death inh | Pf gametocyte | Rad51 HR inh | zVAD death inh
CC(=O)Nc1ccc(C(=O)NNC(=O)c2ccc(Cl)cc2)cc1 | - | - | 0 | - | -
Fc1cccc(Cc2noc(CN3CCCCC3c3ccccn3)n2)c1 (stereo not given) | 0 | 0 | 0 | 0 | 0
CCN1CCN(C(=O)CCc2nc3ccccc3c(=O)[nH]2)CC1 | 37 | 0 | - | 0 | 0
COc1ccc2nc(NC(=O)CN3CCOCC3)sc2c1 | 0 | 0 | - | 0 | 0
C=C(C)CSc1nnc2n(Cc3ccccc3)c(=O)c3c4c(sc3n12)CCC4 | 0 | 51 | 0 | - | 0
CCN(c1ccccc1)c1nc2nonc2nc1NCCO | 0 | 0 | 0 | - | 0
COc1ccc(NC(=O)C(OC)c2ccccc2)cc1Cl (stereo not given) | 0 | 50.3 | - | 0 | 0
CCCCC(=O)OCC(=O)Nc1ccc(SC(F)F)cc1 | 0 | 0 | - | 0 | 0
Cc1ccc(C(=O)/C=C/c2cn(CC(O)CN3CCOCC3)c3ccccc23)cc1 (stereo not given) | 0 | 0 | 0 | 0 | 77.4
